Source: PubChem
Compounds with a hit are over-represented: about 2.3% of the library has one in this group of screens.
Dynein transport – inhibitors of GR-EGFP nuclear translocation, primary screen, dynein cargo transport inhibitor project, imaging, high-content, 3617.4 mouse cells | test concentration mostly 20 µM; stimulated with dexamethasone, 1 µM; stronger effect = lower value | z-score, hits read low | 220,000 compounds, 0.47% hits | AID 1381, 2008;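 active = plate z-score of nuclear minus cytoplasmic receptor signal below a set negative limit, without overly bright fluorescence or cell loss, cut at about -3.5 in these data, passing the limit was not always enough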;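 also: z-score of nuclear minus cytoplasmic ring GR-EGFP intensity difference per well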
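Buffer or medium: tet-free, stripped-serum medium; reagent: dexamethasone at 1.0 µM final, 30 min; incubation: 48 h induction, 1 h compound, 30 min dex at 37 °C; measured by: formaldehyde fixation, Hoechst nuclear stain, 10x automated fluorescence imaging; read-out: nuclear-to-cytoplasmic GR-EGFP distribution per well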
Insulin prom up – insulin promoter activators in MIN6 cells, imaging, high-content screening, mouse beta cells | MIN6 insulin promoter-GFP reporter; stronger effect = higher value | z-score at 5 µM | 190,000 compounds, 0.3% hits | AID 1625, 2009;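 active = z-score above 3 at 5 µM with at least 500 cells counted in the well; inconclusive = wells under 500 cells, flagged as cytotoxic or low count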
b-catenin transl – modulators of beta-catenin nuclear translocation, primary screen, imaging, HeLa cells, immunofluorescence, high-content; 190,000 compounds, 0.3% hits; nuclear translocation activity, % at 5 µM; AID 1665, 2009;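 active = nuclear translocation activity above 50% at 5 µM, with a well cell count of 50 or more; inconclusive = wells under 50 cells across six images, flagged as toxic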;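 also: per-cell ratio of nuclear to cytoplasmic median beta-catenin stain intensity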
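System: HeLa cells, endogenous beta-catenin; compound dosing: 5 µM primary single dose, 0.1% DMSO, 0.02–20 µM confirmation series; incubation: 24 h compound exposure at 37°C, 5% CO2; signal: beta-catenin immunofluorescence imaging with DAPI; evaluation: % activation, nuclear-to-cytoplasmic median beta-catenin signal ratio per cell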
MT stabilize HCS – microtubule stabilizers in HeLa cells, primary screen, imaging, high-content imaging. HeLa tubulin immunostaining HCS, 24 h; share of cells brighter than vehicle mean+2SD. 200,000 compounds, 0.83% hits. % tubulin-high responders, % at 10 µM;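 active = plate Z-score above 3 for both tubulin-high and condensed-nucleus cell shares, with cell loss under 80%, at 10 µM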;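 also: anti alpha tubulin signal scored within the nucleus-defined area of each cell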
Autophagy mod – autophagy modulators in MEF cells, primary screen, imaging, high-content, MEF GFP-LC3. MEF GFP-LC3 puncta imaging; test concentration mostly 10 µM. calls only at 10 µM (by protocol). 190,000 compounds, 0.98% hits;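 active = percentage of spot-positive cells more than 3 SD above its plate mean, without a fluorescence outlier flag or 80% toxicity; inconclusive = no clear call, values can overlap the other calls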
Hits are given with their value; n = inactive; u = inconclusive; x = no result shown; + = active, no number.

SMILES | Dynein transport | Insulin prom up | b-catenin transl | MT stabilize HCS | Autophagy mod
Nc1c(C(=O)Nc2ccccc2)sc2nc3c(c(-c4ccco4)c12)CCC3 | n | n | n | n | n
CN1CCN(c2ccc(NC(=O)c3cccc(OCc4ccccc4)c3)cc2)CC1 | n | n | n | n | +
O=C(O)CCC(NC(=S)Nc1ccccc1)C(=O)O (centres undefined) | n | n | n | x | x
O=C1NC(CCc2ccccc2)C(=O)N1Cc1ccc(Br)cc1 (centres undefined) | n | n | n | n | +
Cc1cc(NC(=S)N(Cc2ccc(Br)cc2)Cc2ccc(C(=O)O)cc2)ccc1Cl | n | 3.8 | n | n | n
CC(C)(C)OC(=O)CNC(=O)c1[nH]cnc1C(=O)Nc1ccc(Cl)cc1 | n | n | n | x | x
O=c1cc(COc2ccccc2[N+](=O)[O-])nc2sccn12 | n | n | n | x | x
Cc1cc(NC(=O)/C(C#N)=C/c2ccc(-c3ccc(SC(F)F)cc3)o2)n(-c2ccccc2)n1 | n | 3.4 | n | n | +
COC(=O)c1ccc(Nc2cc(C)nc3ccc(C)cc23)cc1 | n | n | 62 | x | x
CCn1c(SCC(=O)Nc2cc(C)on2)nc2sc3c(c2c1=O)CCCC3 | n | n | n | n | +
CCOC(=O)N1CCN(c2c(F)cc3[nH]c(=S)[nH]c3c2Br)CC1 | n | n | n | 47 | +
O=C(N=Nc1c(O)[nH]c2ccc(Br)cc12)c1ccccc1-n1cccc1 | n | n | 153.5 | n | n
N=C1S/C(=C\c2ccc(-c3cccc(Cl)c3)o2)C(=O)N1c1nccs1 | n | n | n | n | +
CN1C2C=C3C(C#N)=C(N)C(C#N)(C#N)[C@H](c4c(F)cccc4F)[C@H]3C1CC2 (some centres undefined) | n | n | n | n | n
Cc1ccc(S(=O)(=O)N/N=C/c2ccccc2O)cc1[N+](=O)[O-] | n | n | n | n | +
O=c1oc2ccccc2cc1-c1nnc(NCc2ccco2)s1 | n | n | x | 20 | n
CCN(CC)c1ccc(/C=C(/C#N)C(=O)NCc2ccccc2)o1 | n | n | n | n | +
O=C(Nc1cc(F)cc(F)c1)c1ccc(NCCc2ccccc2)c([N+](=O)[O-])c1 | n | x | n | n | n
Cc1cc(Br)cn2cc(C(=O)O)nc12 | n | n | n | n | n
Cc1nc(SCC(C)C)[nH]c(=O)c1Cc1ccccc1 | n | n | n | n | +
CCOc1ccc(N(CC(=O)N/N=C/c2cc([N+](=O)[O-])ccc2Cl)S(C)(=O)=O)cc1 | n | n | n | n | n
CCC(=O)c1c(NC(CC)CO)cc(C)oc1=O (centres undefined) | n | n | n | n | n
C(=C\c1ccc2ccccc2n1)/c1ccccc1 | n | n | n | x | x
COc1cc(/C=C/C(=O)c2ccc(Cl)s2)cc(OC)c1O | -4 | n | x | n | n
CCc1nnc(NC(=O)C2CCCN2C(=O)Nc2ccccc2)s1 (centres undefined) | n | n | n | n | n
SMILES | Dynein transport | Insulin prom up | b-catenin transl | MT stabilize HCS | Autophagy mod
COc1ccc(C)cc1N1C(=N)/C(=C2/Nc3ccccc3S2)C(c2ccccc2)C1=O (centres undefined) | -3.55 | u | n | n | n
Cc1ccc(N/C(N)=N/c2nc(CSc3nnc(C)s3)cc(=O)[nH]2)c(C)c1 | n | n | n | 12.5 | n
Cc1ccc2c(c1)C=CC(C#N)N2C(=O)c1ccccc1 (centres undefined) | n | n | 56 | 33 | n
COc1ccc(C(=O)/C=C2/Sc3cc4c(cc3N2C)OCO4)cc1 | n | n | n | n | n
CNc1ccc(Br)cc(C(=O)/C=C/c2ccc(Cl)cc2Cl)c1=O | n | n | n | 9.3 | n
O=C(CSc1ncc(-c2ccccc2)nn1)NCc1ccco1 | n | n | x | n | n
CC(=O)c1ccc(Nc2cc(C)nc3ccccc23)cc1 | n | n | n | 27 | n
COCCn1c(SCC(=O)Nc2ccccc2C)nc2c(oc3ccccc32)c1=O | n | n | n | n | n
CCOc1ccc(S(=O)(=O)N(CC(=O)N/N=C/c2ccc(-c3ccc([N+](=O)[O-])cc3)o2)c2ccccc2)cc1 | n | n | 60.2 | 25.7 | n
COc1ccc(/C=N/NC(=O)c2cccc([N+](=O)[O-])c2)cc1OC(=O)c1ccccc1 | n | n | n | 41.3 | n
CC1CCCC(C)N1C(=O)COc1ccc(C(=O)Nc2ccccc2N2CCOCC2)cc1 (centres undefined) | n | n | n | n | n
CCc1sc2nc(SCC(=O)Nc3cc(C)on3)n(-c3cccc(OC)c3)c(=O)c2c1C | n | n | n | n | +
Clc1ccc(-n2ncc3c(NCCCn4ccnc4)ncnc32)cc1 | n | n | n | n | n
O=C(N/N=C/c1c[nH]c2ccccc12)c1cc(-c2ccc(-c3ccccc3)cc2)n[nH]1 | n | n | n | n | n
CCOC(=O)c1ccc(NCCOC)c([N+](=O)[O-])c1 | n | n | n | n | +
CCc1nnc(NC(=O)CSc2nnc3c(C)cc4c(C)ccc(C)c4n23)s1 | n | n | 63.1 | 20.4 | n
CSc1nc2sc3c(c2c(=O)[nH]1)CCC(C)C3 (centres undefined) | n | x | n | n | n
O=C1NC(CCc2ccccc2)C(=O)N1CCOc1ccccc1 (centres undefined) | n | n | n | n | n
O=C(Nc1ccc(N2CCCC2)cc1)c1cccc(F)c1 | n | n | x | 43.0 | n
CCN(CC)CCN(C)c1ccc(N2C(=O)C3CC=CCC3C2=O)cc1[N+](=O)[O-] (centres undefined) | n | n | n | n | +
CCCCN(CCCC)Cc1ccc(C(=O)NNC(=O)Nc2ccccc2)o1 | n | n | n | n | +
CN=c1scc(-c2cccs2)n1/N=C/c1ccccc1O | n | n | x | n | n
Cc1cccc(C(=O)Nc2nnc(COc3ccccc3)s2)c1 | n | n | n | n | +
CCCCOc1ccc2c(c1)/C(=C(\C(Cl)=C(Cl)Cl)[N+](=O)[O-])N2 | n | n | n | 9.9 | n
Cc1cc(NC(=O)COC(=O)C(Cc2ccccc2)NC(=O)c2ccco2)no1 (centres undefined) | n | n | n | n | +
SMILES | Dynein transport | Insulin prom up | b-catenin transl | MT stabilize HCS | Autophagy mod
COC(=O)CN(c1ccc(OCc2ccccc2)cc1)S(C)(=O)=O | n | n | n | n | n
CCOc1ccc(NS(=O)(=O)c2ccc(OCC)c3ncccc23)cc1 | n | n | n | 43.8 | n
C=CCN(C(=O)c1ccccc1)c1ccc(OC)cc1 | n | n | n | 43 | n
Brc1ccc(C2=Nn3c(nnc3-c3n[nH]c4c3CCC4)SC2)cc1 | n | n | 146 | 34 | n
O=C(c1cnn2c(C(F)F)cc(-c3ccccc3)nc12)N1CCc2ccccc21 | n | n | n | n | n
CCCCn1c(=O)[nH]c2nc3cc(N)ccc3nc2c1=O | n | 4.8 | n | n | n
